{"source": "paper PMC8081235", "about": "(Biochemistry, 2020)", "key": {"[1]": {"target": "T1, PLC-γ1 (D1165H) (Rattus norvegicus, UniProt P10686, D1165H)", "T1 sequence (P10686 1-1290 D1165H)": "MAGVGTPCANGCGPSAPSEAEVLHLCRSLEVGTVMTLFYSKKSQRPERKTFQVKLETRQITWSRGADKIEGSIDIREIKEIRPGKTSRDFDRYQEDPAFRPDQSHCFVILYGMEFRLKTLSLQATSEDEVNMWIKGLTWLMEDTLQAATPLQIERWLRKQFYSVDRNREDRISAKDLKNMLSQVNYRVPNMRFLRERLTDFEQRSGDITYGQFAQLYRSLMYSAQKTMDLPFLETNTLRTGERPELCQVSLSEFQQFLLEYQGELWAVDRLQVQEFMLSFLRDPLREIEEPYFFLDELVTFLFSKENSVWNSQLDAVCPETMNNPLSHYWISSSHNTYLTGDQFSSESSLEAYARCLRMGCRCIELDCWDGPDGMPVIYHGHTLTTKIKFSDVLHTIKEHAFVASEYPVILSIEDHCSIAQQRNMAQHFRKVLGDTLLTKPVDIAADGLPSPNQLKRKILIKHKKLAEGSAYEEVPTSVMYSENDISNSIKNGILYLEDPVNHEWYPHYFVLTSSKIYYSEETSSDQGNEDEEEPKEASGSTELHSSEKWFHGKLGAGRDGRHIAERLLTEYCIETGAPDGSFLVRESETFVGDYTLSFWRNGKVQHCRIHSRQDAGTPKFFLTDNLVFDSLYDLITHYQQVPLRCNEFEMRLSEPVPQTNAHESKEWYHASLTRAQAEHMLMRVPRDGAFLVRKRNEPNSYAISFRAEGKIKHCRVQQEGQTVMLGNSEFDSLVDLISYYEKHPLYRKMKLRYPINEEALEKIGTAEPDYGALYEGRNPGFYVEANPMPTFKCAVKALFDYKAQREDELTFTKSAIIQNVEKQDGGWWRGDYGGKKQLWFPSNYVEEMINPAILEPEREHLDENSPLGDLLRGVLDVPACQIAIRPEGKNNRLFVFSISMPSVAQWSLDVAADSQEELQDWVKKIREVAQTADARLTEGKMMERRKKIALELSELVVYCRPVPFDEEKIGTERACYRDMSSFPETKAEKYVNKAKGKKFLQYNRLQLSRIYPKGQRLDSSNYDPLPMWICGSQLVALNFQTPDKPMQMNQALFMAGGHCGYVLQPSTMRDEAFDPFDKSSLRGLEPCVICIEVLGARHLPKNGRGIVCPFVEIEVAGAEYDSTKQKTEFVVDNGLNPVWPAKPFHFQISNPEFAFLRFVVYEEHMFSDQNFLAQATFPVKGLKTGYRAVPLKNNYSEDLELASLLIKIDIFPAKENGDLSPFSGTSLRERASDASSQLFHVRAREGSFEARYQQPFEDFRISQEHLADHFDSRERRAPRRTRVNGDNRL", "experiment": "IC50 measurement with XY-69 in liposomes", "format": "biochemical", "conditions": "for inhibition of PLC-γ1: statement in conclusions, relative to ATP"}, "[2]": {"target": "T1, PLC-γ1 (D1165H)", "experiment": "Pilot high-throughput screen of LOPAC1280 with XY-69 in liposomes", "format": "biochemical", "method_in_brief": "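Screening was run in duplicate in 384-well format with test compounds at 10 μM. Purified PLC-γ1 (D1165H), 1 nM final, was preincubated 15 min at room temperature, then liposomes were added (final PE 220 μM, PIP₂ 20 μM, XY-69 0.5 μM). After 1 h the reaction was quenched with EGTA, pH 10.3, and read 30 min later (ex 485/em 520 nm). Full-inhibition controls were EGTA 10 mM and aurintricarboxylic acid 50 μM.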"}, "[3]": {"conditions": "stated without experiment or reference; cited from earlier work"}, "[4]": {"tested_on": "PLCs", "conditions": "purified enzymes and intact cells; pan-inhibitors ref 24; cited from earlier work"}, "[5]": {"target": "T2, wild-type PLC-γ1 (Rattus norvegicus, UniProt P10686)", "T2 sequence (P10686 2-1290)": "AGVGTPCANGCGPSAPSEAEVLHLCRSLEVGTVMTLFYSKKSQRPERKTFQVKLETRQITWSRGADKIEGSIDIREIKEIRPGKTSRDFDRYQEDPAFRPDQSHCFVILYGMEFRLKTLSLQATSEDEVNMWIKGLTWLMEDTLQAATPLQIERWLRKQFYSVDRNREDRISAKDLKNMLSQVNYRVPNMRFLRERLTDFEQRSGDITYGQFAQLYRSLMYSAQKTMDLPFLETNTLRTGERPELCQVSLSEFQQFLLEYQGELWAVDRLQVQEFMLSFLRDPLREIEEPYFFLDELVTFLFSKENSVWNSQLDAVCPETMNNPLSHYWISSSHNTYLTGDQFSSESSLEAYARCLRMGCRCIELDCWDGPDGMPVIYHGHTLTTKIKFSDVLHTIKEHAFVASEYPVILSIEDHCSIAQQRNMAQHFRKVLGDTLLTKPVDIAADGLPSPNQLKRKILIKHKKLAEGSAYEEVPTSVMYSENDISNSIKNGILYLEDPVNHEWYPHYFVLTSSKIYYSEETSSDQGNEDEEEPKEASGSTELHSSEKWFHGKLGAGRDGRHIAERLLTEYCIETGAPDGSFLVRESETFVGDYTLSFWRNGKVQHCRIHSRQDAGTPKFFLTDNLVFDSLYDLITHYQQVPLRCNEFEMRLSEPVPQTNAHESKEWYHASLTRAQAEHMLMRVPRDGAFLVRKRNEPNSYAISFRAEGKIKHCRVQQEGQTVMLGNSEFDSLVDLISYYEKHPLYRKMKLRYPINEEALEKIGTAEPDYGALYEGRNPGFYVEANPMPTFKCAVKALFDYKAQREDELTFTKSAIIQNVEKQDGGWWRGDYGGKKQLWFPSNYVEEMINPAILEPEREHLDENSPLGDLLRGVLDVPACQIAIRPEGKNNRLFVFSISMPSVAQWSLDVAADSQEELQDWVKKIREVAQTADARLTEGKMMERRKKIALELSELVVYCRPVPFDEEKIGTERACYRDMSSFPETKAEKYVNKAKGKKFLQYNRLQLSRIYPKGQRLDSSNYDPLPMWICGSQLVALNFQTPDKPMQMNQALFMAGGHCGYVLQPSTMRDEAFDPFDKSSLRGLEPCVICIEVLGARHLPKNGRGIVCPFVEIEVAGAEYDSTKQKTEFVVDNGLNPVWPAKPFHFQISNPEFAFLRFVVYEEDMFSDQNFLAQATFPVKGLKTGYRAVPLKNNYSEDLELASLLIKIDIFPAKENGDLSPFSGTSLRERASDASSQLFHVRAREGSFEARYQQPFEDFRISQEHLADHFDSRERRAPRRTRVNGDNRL", "experiment": "Isothermal titration calorimetry", "format": "binding", "conditions": "ITC, 25 °C"}, "[6]": {"target": "T3, wild-type PLC-γ1 (Rattus norvegicus, UniProt P10686)", "T3 sequence (P10686 1-1290)": "T1 sequence (P10686 1-1290 D1165H) with H1165D"}, "[7]": {"tested_on": "PLC-β4", "conditions": "high concentration (1 mM) ref 39; cited from earlier work"}, "[8]": {"tested_on": "PLC-γ1", "conditions": "purified PLC ref 7; cited from earlier work"}, "[9]": {"tested_on": "PLC-β2", "conditions": "purified PLC ref 7; cited from earlier work"}, "[10]": {"tested_on": "PLC-δ1", "conditions": "purified PLC ref 7; cited from earlier work"}, "[11]": {"experiment": "Solubility", "format": "physicochemical"}, "[12]": {"conditions": "XY-69 0.5 μM, PIP2 20 μM in liposomes"}}, "note": "Changes are numbered by the printed parent chain. Like-named read-outs stand apart in the source and are kept apart here."}
{"smiles": "Nc1ncnc2c1ncn2[C@@H]1O[C@H](COP(=O)(O)OP(=O)(O)O)[C@@H](O)[C@H]1O", "note": "[ADP]", "values": [{"measurement": "IC50", "setting": "[1]; [12]", "value": 4.3, "unit": "µM"}, {"measurement": "inhibition of PLC-γ1", "setting": "[1]", "value": "less or no inhibition"}]}
{"smiles": "Nc1ncnc2c1ncn2[C@@H]1O[C@H](COP(=O)(O)O)[C@@H](O)[C@H]1O", "note": "[AMP]", "values": [{"measurement": "inhibition of PLC-γ1", "setting": "[1]", "value": "less or no inhibition"}]}
{"smiles": "O=C(O)C1=CC(=C(c2ccc(O)c(C(=O)O)c2)c2ccc(O)c(C(=O)O)c2)C=CC1=O", "note": "[ATA, aurintricarboxylic acid]", "values": [{"measurement": "inhibition by control in pilot screen", "setting": "[2]; 50 μM", "value": "Full inhibition"}, {"measurement": "cell permeability", "setting": "[3]", "value": "not cell permeable"}, {"measurement": "direct inhibition of PLCs", "setting": "[4]", "value": "direct inhibitors"}]}
{"smiles": "Nc1ncnc2c1ncn2[C@@H]1O[C@H](COP(=O)(O)OP(=O)(O)OP(=O)(O)O)[C@@H](O)[C@H]1O", "note": "[ATP, adenosine triphosphate]", "values": [{"measurement": "IC50", "setting": "[1]", "value": 0.19, "unit": "µM"}, {"measurement": "Kd", "setting": "[5]", "value": 2.6, "unit": "µM"}, {"measurement": "reduction of Vmax", "setting": "[6]; 5 μM ATP present", "value": 4.1, "unit": "fold"}, {"measurement": "change of KM", "setting": "[6]; 1.5 and 5 μM ATP present", "value": "essentially unchanged"}, {"measurement": "cell permeability", "setting": "[3]", "value": "not cell permeable"}, {"measurement": "inhibition", "setting": "[7]", "value": "inhibit"}]}
{"smiles": "O=C(O)CN(CCOCCOCCN(CC(=O)O)CC(=O)O)CC(=O)O", "note": "[EGTA]", "values": [{"measurement": "inhibition by control in pilot screen", "setting": "[2]; 10 mM, chelates Ca2+ cofactor", "value": "Full inhibition"}]}
{"smiles": "Nc1nc2c(ncn2[C@@H]2O[C@H](COP(=O)(O)OP(=O)(O)OP(=O)(O)O)[C@@H](O)[C@H]2O)c(=O)[nH]1", "note": "[GTP]", "values": [{"measurement": "IC50", "setting": "[1]; [12]", "value": 12.7, "unit": "µM"}]}
{"smiles": "COc1ccc2c(c1)CC[C@@H]1[C@@H]2CC[C@]2(C)[C@@H](NCCCCCCN3C(=O)C=CC3=O)CC[C@@H]12", "note": "[Hit U73122]", "values": [{"measurement": "flagged as inhibitor in pilot screen", "setting": "[2]; LOPAC1280 at 10 μM", "value": "not flagged as an inhibitor"}, {"measurement": "inhibition of phospholipase activity", "setting": "[8]", "value": "does not inhibit"}, {"measurement": "inhibition of phospholipase activity", "setting": "[9]", "value": "does not inhibit"}, {"measurement": "inhibition of phospholipase activity", "setting": "[10]", "value": "does not inhibit"}]}
{"smiles": "O=C1Nc2cc(Br)ccc2/C1=C1/Nc2ccccc2/C1=N\\O", "note": "[Hit-1, 6-bromoindirubin-3′-oxime]", "values": [{"measurement": "solubility in aqueous buffer", "setting": "[11]", "value": "poor solubility"}, {"measurement": "cell permeability", "setting": "[3]", "value": "cell permeable"}]}
